Laboratory results published in ChEMBL document CHEMBL1154372, “Steroidal sapogenins and glycosides from the rhizomes of Dioscorea bulbifera” (J Nat Prod, 2009).
Activity calls are given as the source filed them. The calls are words filed in the database; no cut-off is given here.

System: SMMC-7721
Assay: Growth inhibition of human SMMC7721 cells after 48 hrs by MTT assay
Type: functional, cell-based
Details: SMMC-7721, 48 h
Summary of the method: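 SMMC7721 human hepatocellular carcinoma cells were kept in DMEM with 10% fetal calf serum at 37 °C and 5% CO2, and passaged twice weekly to stay in log growth. After 24 h at 7500 cells per well, compounds were added at various concentrations for 48 h, in triplicate. Viability was read as MTT formazan dissolved in DMSO, at 570 nm. IC50 determined; 10-hydroxycamptothecin served as positive control.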

Compound | IC50
CC[C@@]1(O)C(=O)OCc2c1cc1n(c2=O)Cc2cc3cc(O)ccc3nc2-1 [HYDROXYCAMPTOTHECIN] | 140 nM
C[C@@H]1CC[C@@]2(OC1)O[C@H]1C[C@H]3[C@@H]4CCC5=C[C@@H](O[C@@H]6O[C@H](CO)[C@@H](O)[C@H](O[C@@H]7O[C@@H](C)[C@H](O)[C@@H](O)[C@H]7O)[C@H]6O[C@@H]6O[C@@H](C)[C@H](O)[C@@H](O)[C@H]6O)CC[C@]5(C)[C@H]4CC[C@]3(C)[C@@]1(O)[C@@H]2C | 4540 nM

System: Bel-7402
Assay: Cytotoxicity against human Bel7402 cells at 10 uM after 48 hrs by MTT assay
Type: functional
Details: not given
Summary of the method: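 Bel-7402 human hepatocellular carcinoma cells were grown in DMEM with 10% fetal calf serum at 37 °C under 5% CO2 and subcultured twice weekly. Cells were seeded at 7500 per well and, after 24 h, compound was added at 10 µM. After 48 h exposure in triplicate, MTT was added, formazan was dissolved in DMSO and absorbance was read at 570 nm. The value is % inhibition.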

Compound | Activity
C[C@@H]1[C@@]2(CC[C@@](C)(CO)O2)O[C@H]2C[C@H]3[C@@H]4CCC5=CC(=O)CC[C@]5(C)[C@H]4CC[C@]3(C)[C@]21O | inactive
C[C@@H]1O[C@@H](O[C@H]2[C@H](O[C@H]3CC[C@@]4(C)C(=CC[C@@H]5[C@@H]4CC[C@@]4(C)[C@H]5C[C@@H]5O[C@]6(CC[C@](C)(O)CO6)[C@@H](C)[C@@]54O)C3)O[C@H](CO)[C@@H](O)[C@@H]2O[C@@H]2O[C@@H](C)[C@H](O)[C@@H](O)[C@H]2O)[C@H](O)[C@H](O)[C@H]1O | inactive
C[C@@H]1O[C@@H](O[C@@H]2[C@@H](O)[C@H](O[C@H]3CC[C@@]4(C)C(=CC[C@@H]5[C@@H]4CC[C@@]4(C)[C@H]5C[C@@H]5O[C@]6(CC[C@](C)(O)CO6)[C@@H](C)[C@@]54O)C3)O[C@H](CO)[C@H]2O)[C@H](O)[C@H](O)[C@H]1O | inactive
C[C@@H]1CC[C@@]2(OC1)O[C@H]1C[C@H]3[C@@H]4CCC5=C[C@@H](O[C@@H]6O[C@H](CO)[C@@H](O)[C@H](O[C@@H]7O[C@@H](C)[C@H](O)[C@@H](O)[C@H]7O)[C@H]6O[C@@H]6O[C@@H](C)[C@H](O)[C@@H](O)[C@H]6O)CC[C@]5(C)[C@H]4CC[C@]3(C)[C@@]1(O)[C@@H]2C | 99.1%
C[C@@H]1[C@@]2(CC[C@@](C)(CO)O2)O[C@H]2C[C@H]3[C@@H]4C=CC5=CC(=O)CC[C@]5(C)[C@H]4CC[C@]3(C)[C@]21O | inactive
C[C@@H]1CC[C@@]2(OC1)O[C@H]1C[C@H]3[C@@H]4CCC5=CC(=O)CC[C@]5(C)[C@H]4CC[C@]3(C)[C@@]1(O)[C@@H]2C | inactive
C[C@@H]1[C@@]2(CC[C@](C)(O)CO2)O[C@H]2C[C@H]3[C@@H]4CCC5=CC(=O)CC[C@]5(C)[C@H]4CC[C@]3(C)[C@]21O | inactive
C/C(C(=O)CC[C@@H](C)CO)=C1/C(=O)C[C@H]2[C@@H]3CCC4=C[C@@H](O[C@@H]5O[C@H](CO)[C@@H](O)[C@H](O[C@@H]6O[C@@H](C)[C@H](O)[C@@H](O)[C@H]6O)[C@H]5O[C@@H]5O[C@@H](C)[C@H](O)[C@@H](O)[C@H]5O)CC[C@]4(C)[C@H]3CC[C@]12C | inactive
